Assay results from different studies.
Each line is one published result; the experiments were not run side by side.
Target: Dual specificity tyrosine-phosphorylation-regulated kinase 1A (DYRK1A, Homo sapiens, UniProt Q13627)

`Cc1cc(NC(=O)c2cccc3cc(-c4cccc5[nH]nc(N)c45)ccc23)ccc1F` gave an activity vs control of 110% (enzyme activity, inhibitor; 0.1 µM).
`Cn1c2c(Cl)c(Cl)ccc2c2cn[nH]c(=O)c21` gave a ΔTm of 1.3 °C (thermal stability, DSF; 10 µM).
With `O=C(O)c1ccc2c(c1)nc(Nc1ccccc1)c1ncncc12` the remaining activity was 3% (enzyme activity, inhibitor, radiometric; 1 µM).
For `Cc1ccc(C(=O)Nc2ccc(CN3CCN(C)CC3)c(C(F)(F)F)c2)cc1C#Cc1cnc2cccnn12`, the remaining signal was 81% (cell-free assay; 23.5 nM).
For `CS(=O)(=O)CCNCc1ccc(-c2ccc3ncnc(Nc4ccc(OCc5cccc(F)c5)c(Cl)c4)c3c2)o1`, the remaining signal was 101% (cell-free assay; 0.5 µM).
For `Cn1c2c(c3ccc(Cl)c(Cl)c31)C(C#N)C1(CCN(C(=O)OC(C)(C)C)CC1)NC2=O` (racemic), the ΔTm was -0.8 °C (thermal stability, DSF; 10 µM).
`CNCc1ccccc1-c1csc([C@H](C)Nc2nc(C)nc3cc(OC)c(OC)cc23)c1` has a remaining binding of 80% (cell-free assay, competition with immobilised ligand; 1 µM).
The remaining activity of `O=C(O)c1ccc2c(c1)nc(NCc1ccccc1)c1ccncc12` is reported as 49% (enzyme activity, inhibitor, radiometric; 1 µM).
For `CCC1(CC)NC(=O)c2c(c3ccc(Cl)c(Cl)c3n2C)C1C#N` (stereo not shown), the ΔTm was 0.7 °C (thermal stability, DSF; 10 µM).
`Cn1cncc1C1=CN(c2ncnc3[nH]cnc23)CCS1` gave an inhibition of 95.4% (enzyme activity, inhibitor, radiometric; 2 µM).
The remaining binding of `CN([C@@H]1CCc2c(CC(=O)O)c3cc(S(C)(=O)=O)ccc3n2C1)S(=O)(=O)c1ccc(F)cc1` is reported as 81% (cell-free assay, competition with immobilised ligand; 1 µM).
`O=C1Nc2ccc(Cl)cc2C1=Cc1cc(Cl)c(O)c(Cl)c1` gave a remaining signal of 95.6% (cell-free assay; 0.5 µM).
The remaining binding of `Cc1cc(-n2nc(Cc3cc(F)cc(C(F)(F)F)c3)nc2C)ccc1C(N)=O` is reported as 92% (cell-free assay, competition with immobilised ligand; 1 µM).
For `O=C(O)c1ccc2c(c1)nc(Nc1cccc(F)c1)c1ncncc12`, the remaining activity was 1% (enzyme activity, inhibitor, radiometric; 1 µM).
`CN(C)C1CCN(CC#Cc2nn(C3CCCC3)c3nc(NCc4ccccc4)ncc23)C1` (stereo not shown) gave an inhibition of 4% (enzyme activity, inhibitor, FRET; 1 µM).
`CO[C@@H](C)c1c(Nc2ccc([C@@H](N(C)C(=O)C3CCS(=O)(=O)CC3)C(F)(F)F)cc2)cnc2cc(Cl)nn12` has a remaining binding of 92% (cell-free assay, competition with immobilised ligand; 1 µM).
The inhibition of `CC/C(=N\NC(=O)NCc1cccc(O)c1)c1ccc(O)c(C)c1O` is reported as -4.7% (enzyme activity, inhibitor; 0.1 µM).
For `CCCS(=O)(=O)Nc1ccc(F)c(C(=O)c2c[nH]c3ncc(-c4ccc(Cl)cc4)cc23)c1F`, the inhibition was under 10% (enzyme activity, inhibitor; 1 µM).
`CC1(C)NC(=O)c2[nH]c3c(Cl)c(Cl)ccc3c2C1C#N` (stereo not shown) gave a ΔTm of 2.6 °C (thermal stability, DSF; 10 µM).
`O=C(Nc1cccnn1)N1CC(C/C=C/c2cncc(Oc3ccc(C(F)(F)F)cn3)n2)C1` gave a remaining binding of 75% (cell-free assay, competition with immobilised ligand; 1 µM).
For `COc1cccc(CCNc2nc3cc(C(=O)O)ccc3c3cncnc23)c1`, the remaining activity was 40% (enzyme activity, inhibitor, radiometric; 1 µM).
The remaining binding of `O=S(=O)(NC1CCC(c2cc(F)ccc2F)(S(=O)(=O)c2ccc(Cl)cc2)CC1)C(F)(F)F` (stereo not shown) is reported as 78% (cell-free assay, competition with immobilised ligand; 1 µM).
`O=C(O)c1ccc2c(c1)nc(NCCc1cccc(Cl)c1)c1ccncc12` has a remaining activity of 17% (enzyme activity, inhibitor, radiometric; 1 µM).
With `N#CCCc1ccc2c(c1)-c1[nH]c3ccc([N+](=O)[O-])cc3c1CC(=O)N2` the remaining signal was 85.9% (cell-free assay; 0.5 µM).
With `COc1cc2ncnc(Nc3ccc(Oc4ccccc4)cc3C)c2cc1OC` the inhibition was -1% (enzyme activity, inhibitor; 1 µM).
For `O=C(O)c1ccc2c(c1)nc(NCCc1cccc(F)c1)c1ncncc12`, the remaining activity was 18% (enzyme activity, inhibitor, radiometric; 1 µM).
With `O=C(N1CCS(=O)(=O)CC1)N1C[C@H](c2ccc(OC(F)(F)F)cc2)C[C@H](c2nc(C3CC3)no2)C1` the remaining binding was 100% (cell-free assay, competition with immobilised ligand; 1 µM).
`O=C(O)c1ccc2c(c1)nc(Nc1ccc(Cl)cc1)c1ccncc12` has a remaining activity of 2% (enzyme activity, inhibitor, radiometric; 1 µM).
For `COc1ccc2c(O[C@@H]3C[C@H]4C(=O)N[C@]5(C(=O)O)CC5/C=C\CCCCC[C@H](NC(=O)OC5CCCC5)C(=O)N4C3)cc(-c3csc(NC(=O)C(C)C)n3)nc2c1C` (stereo partly shown), the remaining binding was 79% (cell-free assay, competition with immobilised ligand; 1 µM).
`O=C(O)c1ccc2c(c1)nc(NCc1ccccc1)c1ncncc12` gave a remaining activity of 61% (enzyme activity, inhibitor, radiometric; 1 µM).
The remaining signal of `COc1cc(Nc2c(C#N)cnc3cc(OCCCN4CCN(C)CC4)c(OC)cc23)c(Cl)cc1Cl` is reported as 99.4% (cell-free assay; 0.5 µM).
